Assay outcomes: PubChem BioAssay, The Scripps Research Institute Molecular Screening Center
PP1 inh – PP1-alpha (human) inhibition in PP5 counter-screen; P62136; purified PP1alpha, OMFP fluorescence; inhibition, % at 6.7 µM; actives 0.9% (n = 320,000); AID 2235;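 active means inhibition above the mean inhibition of all tested compounds plus 3 SD, computed separately for each screening campaign, cut at about 15% in these data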
Target sequence (P62136 whole entry, looked up): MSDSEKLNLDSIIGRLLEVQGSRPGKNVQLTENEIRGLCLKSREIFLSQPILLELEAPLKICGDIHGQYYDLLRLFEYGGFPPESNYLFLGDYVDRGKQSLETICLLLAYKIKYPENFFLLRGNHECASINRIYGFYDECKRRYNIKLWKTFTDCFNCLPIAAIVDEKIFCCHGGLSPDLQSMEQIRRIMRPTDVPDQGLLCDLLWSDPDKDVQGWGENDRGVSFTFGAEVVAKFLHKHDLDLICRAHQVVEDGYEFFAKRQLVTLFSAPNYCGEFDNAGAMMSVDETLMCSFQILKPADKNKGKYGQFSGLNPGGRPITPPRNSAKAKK
NS3 helicase inh – inhibitors of Hepatitis C virus NS3 helicase | AID 1800 | inhibition, % at 10.9 µM | actives 0.56% (n = 290,000) | NS3 helicase DNA unwinding, Cy5 molecular beacon fluorescence;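 active means inhibition above the mean of all tested compounds plus 3 SD, set per campaign, cut at about 35% in these data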
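System: HCV NS3 helicase fragment; control set: DMSO and thioflavine S; technique: Cy5 fluorescence at 0 and 60 min, beacon hairpin quenching; reagent: beacon DNA duplex substrate plus ATP; replicates: singlicate; schedule: 1 h reaction at 25 °C, ATP-initiated; medium: MOPS buffer pH 6.5 with MgCl2, DTT, Tween20, BSA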
ZTA counter – blocks Epstein-Barr virus ZTA, an EBNA-1 counter-screen | P03206 | ZTA-DNA binding, fluorescence polarization | inhibition, % at 11 µM | actives 0.15% (n = 320,000) | AID 2234; in the data active means inhibition above about 33%
Target sequence (P03206 whole entry, looked up): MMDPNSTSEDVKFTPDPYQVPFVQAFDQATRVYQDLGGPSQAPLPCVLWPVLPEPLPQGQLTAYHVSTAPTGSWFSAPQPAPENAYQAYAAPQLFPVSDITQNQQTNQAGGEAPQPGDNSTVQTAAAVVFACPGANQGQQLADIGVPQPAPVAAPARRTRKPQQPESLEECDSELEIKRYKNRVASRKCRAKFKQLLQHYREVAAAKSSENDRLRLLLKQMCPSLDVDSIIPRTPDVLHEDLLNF
EBNA-1 inh – blocks EBNA-1 binding to DNA; inhibition, % at 14.8 µM; EBNA-1 DNA binding, fluorescence polarization; actives 0.34% (n = 300,000); AID 1950; in the data active means inhibition above about 28%
core dimer inh – blocks dimerization of HCV core protein; TR-FRET GST/Flag-core106 dimerization, 1536-well; inhibition, % at 5 µM; actives 0.33% (n = 300,000);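 active means inhibition above the mean of all tested compounds plus 3 SD, set per screening campaign, cut at about 45% in these data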
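Assay system: tagged HCV core106 pair (GST and Flag); medium: KF-containing HEPES buffer, pH 7.45, DTT, CHAPS, BSA; also added: Eu donor and XL665 acceptor anti-tag antibodies; dosing: 5 µM single dose; timing: compound-protein-antibody incubation 4 h at 22.5 °C; signal: TR-FRET 671 and 617 nm emission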
EBNA-1 confirm – EBNA-1 (EBV) inhibition, confirmation; Recombinant EBNA-1 DBD, Cy5-DNA fluorescence polarization; inhibition, % at 14.8 µM; actives 35% (n = 830); shares compounds with EBNA-1 inh; AID 2292;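 active means mean inhibition across replicates above a set limit taken from the earlier primary screen, cut at about 28% in these data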
ZTA counter trip – blocks Epstein-Barr virus ZTA in triplicate, EBNA-1 counter-screen; inhibition, % at 11.1 µM; AID 2328; 830 tested, under 10 active; shares compounds with EBNA-1 inh; Zta-ZRE DNA binding, Cy5 fluorescence polarization;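 active means mean inhibition over triplicates above a set limit taken from the primary EBNA-1 screen, cut at about 37% in these data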;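 further: purified full length Zta protein with Cy5 labeled ZRE DNA probe; inhibitors lower polarization by freeing the labeled DNA probe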
Large screens that a line does not name were inactive (follow-up assays come after a bar, where shown). A selection: hits, their analogues and other compounds. The true share with any hit is near 1.9%.

COc1cc(NC(=O)c2ccc(Br)cc2)c(OC)cc1NC(=O)c1ccccc1	EBNA-1 inh 57 | EBNA-1 confirm 64 | ZTA counter trip inactive
Cc1ccc(C(=O)NNC(=O)Cn2ccc(C(F)(F)F)n2)o1	none (no result: NS3 helicase inh)
Cc1cccc(NC(=O)c2ccc(N3C(=O)C4C5C=CC(C6CC56)C4C3=O)cc2)c1 (stereo not given)	EBNA-1 inh 57 | EBNA-1 confirm 41 | ZTA counter trip inactive
COc1ccc2nc3sc(C(=O)NCc4cccs4)c(N)c3cc2c1	EBNA-1 inh 31 | EBNA-1 confirm inactive | ZTA counter trip inactive
COc1cc(NC(=O)COC(=O)/C=C/c2ccccc2Cl)cc(OC)c1	EBNA-1 inh 69 | EBNA-1 confirm 30 | ZTA counter trip inactive
Cc1ccc(NC(=O)CSc2ccc(-c3ccccn3)nn2)cc1F	EBNA-1 inh 36 | EBNA-1 confirm 53 | ZTA counter trip inactive
CCCN(CC(=O)Nc1ccc(C(N)=O)cc1)CC(=O)Nc1ccc(Cl)cc1Cl	EBNA-1 inh 29 | EBNA-1 confirm inactive | ZTA counter trip inactive
Oc1c(Br)cc(Br)cc1/C=N/n1c(-c2ccccc2)n[nH]c1=S	none
Cc1cc2cc(C=C(C#N)C#N)c(Cl)nc2cc1C	none
CC(C)(CNC(=O)Cc1ccc(NS(=O)(=O)c2cccc(C(F)(F)F)c2)cc1)N1CCOCC1	none (no result: NS3 helicase inh)
COc1cc(NC(=O)c2ccccc2)c(OC)cc1NC(=O)Cc1ccc(Br)cc1	EBNA-1 inh 36 | EBNA-1 confirm 50 | ZTA counter trip inactive
COc1cccc(Nc2nnc(SCn3nnc4ccccc4c3=O)s2)c1	EBNA-1 inh 43 | EBNA-1 confirm 38 | ZTA counter trip inactive
COc1ccc(-c2cc(C(=O)NCc3cccs3)no2)cc1	none
O=C(Nc1ccc(N2CCN(c3ccc(C(F)(F)F)cn3)CC2)nc1)c1cccs1	EBNA-1 inh 39 | EBNA-1 confirm inactive | ZTA counter trip inactive
CN1C(C(=O)NCc2ccc(OC(F)(F)F)cc2)CC2Cn3c(nc4ccccc43)C21 (stereo not given)	none (no result: NS3 helicase inh)
CN1CCN(CCNC(=O)c2ccc3nc(-c4ccc(F)cc4)c(-c4ccc(F)cc4)nc3c2)CC1	none
Cc1csc2c(N3CCN(C(=S)Nc4ccc(C(F)(F)F)cc4)CC3)ncnc12	none
Cc1nn(C)cc1CNC(=O)C1C2CCC(C2)C1C(=O)O (stereo not given)	none
O=C(Nc1cccc(C(=O)Nc2ccc(Br)cc2)c1)c1ccccc1	EBNA-1 inh 33 | EBNA-1 confirm inactive | ZTA counter trip inactive
O=C(COC(=O)CNC(=O)c1ccccc1)Nc1ccc(S(=O)(=O)N2CCOCC2)cc1	none
CCCNC(=O)c1ccc(N2CCC3(CC2)CC(c2ccccc2)=NO3)c(N)c1	EBNA-1 inh 51 | EBNA-1 confirm inactive | ZTA counter trip inactive
COc1ccc(S(=O)(=O)NCC(c2cccnc2)N2CCN(C)CC2)cc1OC (stereo not given)	none
COc1cc(NC(=O)COC(=O)/C=C/c2ccc(OC)c(OC)c2)cc(OC)c1	none
COc1ccc(C([O-])=Nc2ccc[n+](-c3nc4ccccc4nc3NS(=O)(=O)c3ccccc3)c2)cc1	EBNA-1 inh 29 | EBNA-1 confirm inactive | ZTA counter trip inactive
O=C(NC1CC1)c1cccc(NC(=O)c2cn3ccccc3n2)c1	none (no result: NS3 helicase inh, EBNA-1 inh, core dimer inh)
Cn1c(NC(=O)c2cccc(Cn3cc(Cl)cn3)c2)nc2ccccc21	EBNA-1 inh 41 | EBNA-1 confirm 34 | ZTA counter trip inactive
CC(=O)c1cccc(NC(=S)N2CCN(CCN3C(=O)c4cccc5cccc(c45)C3=O)CC2)c1	EBNA-1 inh 34 | EBNA-1 confirm inactive | ZTA counter trip inactive
Cc1ccc(N(Cc2cc3ccccc3[nH]c2=O)C(=O)c2cccs2)cc1C	none
Cc1ccc(NC(=O)Cn2cc(S(=O)(=O)c3ccc(F)cc3)c(=O)c3cc(F)ccc32)cc1	EBNA-1 inh 29 | EBNA-1 confirm 47 | ZTA counter trip inactive
COc1ccc2oc(C(=O)OCC(=O)Nc3cc(S(=O)(=O)N4CCOCC4)ccc3C)c(C)c2c1	EBNA-1 inh 62 (no result: NS3 helicase inh) | EBNA-1 confirm 107 | ZTA counter trip inactive
COc1ccc(-c2cc(C(=O)Nc3cnn(Cc4ccccc4C)c3)no2)cc1OC	EBNA-1 inh 36 | EBNA-1 confirm inactive | ZTA counter trip inactive
COc1ccc(/C=C/C(=O)Oc2cccc(/C=N/NC(=O)c3cccc(F)c3)c2)cc1	EBNA-1 inh 29 | EBNA-1 confirm inactive | ZTA counter trip inactive
Cc1ccc(CN(c2ccc(C(=O)NCc3ccc4c(c3)OCO4)cc2)S(C)(=O)=O)cc1	EBNA-1 inh 35 | EBNA-1 confirm inactive | ZTA counter trip inactive
CCOC(=O)C(=CN(CCc1ccccc1)CC(=O)OC)C(=O)OCC	none
COc1ccc(NC(=O)c2ccc(-c3nn(C)c(=O)c4ccccc34)cc2)cc1C(N)=O	none
CC(=O)c1c(C)[nH]c(C(=O)OCc2ccc(F)cc2Cl)c1C	none
Cc1ccccc1C(C(=O)NCc1ccco1)N(CC1CCCO1)C(=O)Cn1nnc2ccccc21 (stereo not given)	none
COc1ccc(Nc2nnc(SCC(=O)c3cc4ccccc4o3)s2)cc1	EBNA-1 inh 44 | EBNA-1 confirm 37 | ZTA counter trip inactive
CCOc1ccc(C2C=C(c3ccc(C)cc3)Nc3nnnn32)cc1 (stereo not given)	EBNA-1 inh 52 | EBNA-1 confirm inactive | ZTA counter trip inactive
CN(C)S(=O)(=O)c1cccc(-c2csc(N/N=C/c3ccco3)n2)c1	none
CCOc1ccc(N2CC(C(=O)NC3CCCC3)CC2=O)cc1 (stereo not given)	none
CC(C)(CNC(=O)c1ccc(S(=O)(=O)Nc2ccc(Cl)cc2)cc1)N1CCOCC1	none (no result: NS3 helicase inh, EBNA-1 inh, core dimer inh)
O=C1CC(=O)N(c2ccccc2)c2ccccc21	none
O=C(O)C1CCN(C(=O)COc2ccc(Br)cc2)CC1	none
CC(=O)c1c(OC(=O)c2ccco2)c2ccccc2n1C	none
Cn1c(/C(C#N)=C/c2ccc(-c3ccc(S(N)(=O)=O)cc3)o2)nc2ccccc21	EBNA-1 inh 40 | EBNA-1 confirm 38 | ZTA counter trip inactive
COc1ccc(Nc2nc(N(C)c3ccccc3)nc(N)c2[N+](=O)[O-])cc1	EBNA-1 inh 34 | EBNA-1 confirm 40 | ZTA counter trip inactive
COc1ccc(/C=C/C(=O)NC(=S)Nc2ccc(S(N)(=O)=O)cc2)cc1	EBNA-1 inh 33 | EBNA-1 confirm 39 | ZTA counter trip 37
